Screens as filed in PubChem BioAssay.
HTRA1 inhibitor – blocks human HTRA1 serine peptidase. Q92743. recombinant HTRA1, FP-rhodamine activity-based probe, fluorescence polarization. inhibition, % at 5.96 µM. hit rate 0.5% among 340,000. AID 504803; in the data active means inhibition above about 36%;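 further: 0% = enzyme with DMSO and 100% = wells lacking enzyme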
ABHD4 inh – inhibitors of mouse ABHD4 | purified mABHD4, FP-Rh probe fluorescence polarization | inhibition, % at 8.92 µM | hit rate 0.54% among 370,000 | AID 720543;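 active means inhibition exceeding the mean over every tested compound plus 3 SD, cut at about 30% in these data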;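 further: 0% = plate median of compound wells and 100% = S159A mutant with DMSO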
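Assay system: mABHD4 protein; medium: HEPES pH 7.0, NaCl, Pluronic buffer; dosing: 8.92 µM, single dose; schedule: 45 min + 60 min at 25 °C; signal: FP readout, ex 525 nm / em 598 nm; read-out: normalized percent inhibition of probe labeling; repeats: single replicate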
SIAE primary – inhibitors of human sialic acid acetylesterase SIAE | hit rate 0.69% among 370,000 | inhibition, % at 9.66 µM | SIAE FP-Rh probe binding, fluorescence polarization;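 active means inhibition above a cutoff: mean of compounds within the control limits plus 3 SD of those, cut at about 17% in these data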;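 further: 0% = plate median of compound wells and 100% = probe without SIAE protein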
Target sequence (Q9HAT2 whole entry, looked up): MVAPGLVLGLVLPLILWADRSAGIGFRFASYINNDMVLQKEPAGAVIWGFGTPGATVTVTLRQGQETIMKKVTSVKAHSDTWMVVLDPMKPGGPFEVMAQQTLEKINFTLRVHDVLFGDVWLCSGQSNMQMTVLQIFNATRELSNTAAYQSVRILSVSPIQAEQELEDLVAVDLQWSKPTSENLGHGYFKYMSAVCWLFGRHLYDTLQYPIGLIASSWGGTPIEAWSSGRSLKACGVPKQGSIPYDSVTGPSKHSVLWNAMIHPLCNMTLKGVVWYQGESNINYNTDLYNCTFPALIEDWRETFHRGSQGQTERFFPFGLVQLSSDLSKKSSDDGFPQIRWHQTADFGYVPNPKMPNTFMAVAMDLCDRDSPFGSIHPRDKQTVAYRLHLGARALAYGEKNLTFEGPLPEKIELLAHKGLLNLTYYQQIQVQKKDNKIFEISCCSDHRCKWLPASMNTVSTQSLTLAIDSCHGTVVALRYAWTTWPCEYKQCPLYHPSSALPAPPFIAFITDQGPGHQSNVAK
rCAG binder – r(CAG) repeat RNA binding. TO-PRO-1 dye displacement fluorescence. inhibition, % at 3 µM. AID 651821. hit rate 1.3% among 370,000;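 active means inhibition above the plate cutoff, the mean of all test compounds on that plate plus 3 SD, cut at about 35% in these data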;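 further: 0% = DMSO alone and 100% = 100 µM mitoxantrone as full dye displacement; higher means more dye released from RNA so lower well fluorescence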
PRMT1 FP inh – blocks human protein arginine methyltransferase 1; inhibition, % at 2.79 µM; AID 652257; Q99873; recombinant PRMT1, activity-based probe fluorescence polarization; hit rate 1.3% among 370,000;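 active means inhibition above about 21% made by adding two undisclosed values, limit read from the data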
ABHD4 confirm – confirmation of mouse ABHD4 inhibitors | shares compounds with ABHD4 inh | purified mABHD4, FP-Rh probe fluorescence polarization | inhibition, % at 8.92 µM | hit rate 55% among 1,800 | AID 720658;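 active means mean inhibition across replicates above the hit cutoff set in the primary screen, cut at about 30% in these data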;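 further: 0% = wild-type ABHD4 with DMSO and 100% = catalytically dead S159A mutant with DMSO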
* hit, by the source's call; i = inactive; x = no result shown. In the library only some 3.3% were active in any assay of this set; here they are far more common.

SMILES	HTRA1 inhibitor	ABHD4 inh	SIAE primary	rCAG binder	PRMT1 FP inh	ABHD4 confirm
Cc1cccn2c(CNCCSc3nccn3C)c(C(=O)N3CCCCC3)nc12	-1	35*	-8	1	1	-6
O=C(CNC(=O)C1CCCCC1)Nc1cc(Cl)ccc1Cl	-4	-11	0	3	-1	x
COC(=O)c1cc(-c2cc3ccccc3s2)c(=O)n2c1CCC2	x	0	-4	2	-5	x
CNC[C@H](CC1CCCCC1)NC[C@H](Cc1ccccc1)NCCC12CC3CC(CC(C3)C1)C2	-5	48*	2	13	1	75*
O=C(O)c1cccc(Nc2nc(-c3cc4ccccc4oc3=O)cs2)c1	1	30*	-32	33	-1	49*
Nc1[nH]c(C(=O)c2ccc(Br)cc2)c(-c2ccc(Cl)cc2Cl)c1C(=O)NCCc1c[nH]c2ccccc12	x	16	13	13	-1	x
CC1=CC(C)(C)N(C(=O)CNC2CCCCC2)c2cc(C)ccc21	-9	12	0	-11	0	x
CCOc1ccc(CCNC(=O)CS(=O)Cc2nc(-c3ccc(C)cc3)oc2C)cc1 (stereo not drawn)	1	30*	-2	-7	5	-14
CCOC(=O)[C@H]1[C@H]2COc3ccc(Cl)cc3[C@@H]2N2C(=O)CNC(=O)[C@@]12C	1	2	14	-5	0	x
O=C(CNc1cccc2ccccc12)N/N=C/c1ccccn1	x	39*	16	7	0	31*
COC(C)(C)[C@@H](O)COc1c2ccoc2cc2oc(=O)ccc12	-3	-2	0	0	-2	x
COc1ccc(C(=O)Nc2ccc(N3CCOCC3)cc2)cc1S(=O)(=O)N1CCCC1	3	-2	3	0	-5	x
COC(=O)c1cccc(Cn2ccc3ccc(-c4ccc5ccn(C(=O)c6ccccc6)c5c4)cc32)c1	x	-3	-3	12	1	x
CC(=O)NC12CC3CC(C1)CC(C(=O)Nc1nc4c(C)cccc4s1)(C3)C2	-72	-7	-4	-2	-1	x
Oc1ccc(NC(=S)N=Nc2c(O)[nH]c3ccc(Br)cc23)cc1	9	30*	8	32	-4	33*
CCc1noc(C)c1C(=O)N(C)CC(=O)Nc1ccc(Br)cc1C	-2	41*	2	-4	2	2
CCCCNC(=O)C[C@H]1C[C@@]2(C(=O)OC)C(=C[C@H](C(C)C)O[C@@H]2C2CC2)N(Cc2ccc3c(c2)OCO3)C1=O	x	1	3	3	-1	x
O=C(CSC1=NCCS1)Nc1cccc2ccccc12	-10	-18	-6	4	21	x
O=C(C1=C(O)C(=O)N(CCc2ccccc2)C1c1ccncc1)c1cc2ccccc2o1 (stereo not drawn)	2	2	-7	17	1	x
CCOc1ccc(OCCCC(=O)Nc2nc3ccccc3[nH]2)cc1	0	2	1	-3	1	x
COc1ccc(NC(=O)c2cc(-c3ccc(C)o3)nc3ccccc23)c(OC)c1	x	-4	8	2	6	x
CCCCC#Cc1ccccc1COC[B-](F)(F)F	x	75*	9	9	-1	75*
F[B-](F)(F)COCc1ccccc1C#Cc1ccccc1	x	77*	0	13	-6	79*
Cc1cc(C(C)(C)CC(C)(C)C)ccc1OCCOCC[N+](C)(C)Cc1ccccc1	25	36*	3	10	0	45*
CNC(=S)N/N=C/c1cc(Br)cc(Br)c1O	34	31*	7	10	-1	27
CCCCn1c(N)c(N(CCOC)C(=O)C2CCN(C(=O)c3ccc(F)cc3)CC2)c(=O)[nH]c1=O	-2	31*	9	-2	3	4
Nc1ccc2cc3ccc(N)cc3nc2c1	x	32*	11	-78	148*	28
CN(C)CCSc1nc(O)c(-c2ccccc2)c(=O)n1-c1ccccc1	3	0	2	-2	20	x
COc1cc2c(cc1OC)CN(C(=O)/C=C/c1cccc([N+](=O)[O-])c1)CC2	3	-1	-1	-2	0	x
